Here are results for two molecules from ChEMBL document CHEMBL3751842, “Novel triazolothiadiazines act as potent anticancer agents in liver cancer cells through Akt and ASK-1 proteins” (Bioorg Med Chem, 2016).

Activity calls are given as the source filed them. No cut-off for these calls is given here.

Assay [1] concerns Mahlavu. Description: Induction of apoptosis in human Mahlavu cells assessed as decrease in cyclin D1 level after 24 to 48 hrs by Western blot analysis. Format: functional, cell-based. The method in brief: (§1)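 Cells were exposed to compound or DMSO control for 24 or 48 h. Lysates were loaded at […] protein per lane and immunoblotted with antibodies diluted 1:100 to 1:500 in 5% BSA-TBS-T. Targets were p-Akt (Ser473), Akt, p-GSK3-α/β (Ser21/9), GSK3-α/β, SAPK/JNK, p-SAPK/JNK (Thr183/Tyr185), PARP, p-β-catenin, β-catenin, cyclin D1, p-ASK1 (S83) and p-ASK1 (S966). Actin served as the loading control.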
Background: Immunoblotting shows a protein as a band on a membrane.

Assay [2] concerns the target T1, Catenin beta-1 (Homo sapiens) (UniProt P35222).
T1 sequence (whole entry): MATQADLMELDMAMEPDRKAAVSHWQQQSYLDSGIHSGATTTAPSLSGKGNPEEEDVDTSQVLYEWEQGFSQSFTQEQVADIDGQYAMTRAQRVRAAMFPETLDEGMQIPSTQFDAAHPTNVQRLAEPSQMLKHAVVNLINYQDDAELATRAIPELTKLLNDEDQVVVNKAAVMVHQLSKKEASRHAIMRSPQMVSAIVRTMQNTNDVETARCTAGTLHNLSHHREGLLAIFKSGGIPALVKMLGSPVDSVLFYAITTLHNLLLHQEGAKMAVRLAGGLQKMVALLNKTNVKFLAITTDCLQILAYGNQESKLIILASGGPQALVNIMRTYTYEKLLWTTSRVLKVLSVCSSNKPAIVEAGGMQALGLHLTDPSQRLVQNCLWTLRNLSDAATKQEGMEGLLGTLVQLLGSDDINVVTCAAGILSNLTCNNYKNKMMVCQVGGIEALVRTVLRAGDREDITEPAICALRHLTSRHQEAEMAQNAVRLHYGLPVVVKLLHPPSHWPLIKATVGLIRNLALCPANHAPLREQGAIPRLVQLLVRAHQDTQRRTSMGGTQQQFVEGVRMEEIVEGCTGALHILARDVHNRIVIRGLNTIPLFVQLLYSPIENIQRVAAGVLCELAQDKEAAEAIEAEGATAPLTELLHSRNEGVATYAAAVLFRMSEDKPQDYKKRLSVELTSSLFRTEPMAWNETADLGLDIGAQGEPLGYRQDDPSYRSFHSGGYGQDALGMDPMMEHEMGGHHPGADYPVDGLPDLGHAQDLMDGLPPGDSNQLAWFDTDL
As to the kind of experiment: Induction of beta-catenin phosphorylation in human HuH7 cells after 24 to 48 hrs by Western blot analysis. The assay is classed as cell-based. The following applies: Huh-7. In a few lines:
as §1

For assay [3], the target named is T2, Mitogen-activated protein kinase kinase kinase 5 (Homo sapiens) (UniProt Q99683).
T2 sequence (whole entry): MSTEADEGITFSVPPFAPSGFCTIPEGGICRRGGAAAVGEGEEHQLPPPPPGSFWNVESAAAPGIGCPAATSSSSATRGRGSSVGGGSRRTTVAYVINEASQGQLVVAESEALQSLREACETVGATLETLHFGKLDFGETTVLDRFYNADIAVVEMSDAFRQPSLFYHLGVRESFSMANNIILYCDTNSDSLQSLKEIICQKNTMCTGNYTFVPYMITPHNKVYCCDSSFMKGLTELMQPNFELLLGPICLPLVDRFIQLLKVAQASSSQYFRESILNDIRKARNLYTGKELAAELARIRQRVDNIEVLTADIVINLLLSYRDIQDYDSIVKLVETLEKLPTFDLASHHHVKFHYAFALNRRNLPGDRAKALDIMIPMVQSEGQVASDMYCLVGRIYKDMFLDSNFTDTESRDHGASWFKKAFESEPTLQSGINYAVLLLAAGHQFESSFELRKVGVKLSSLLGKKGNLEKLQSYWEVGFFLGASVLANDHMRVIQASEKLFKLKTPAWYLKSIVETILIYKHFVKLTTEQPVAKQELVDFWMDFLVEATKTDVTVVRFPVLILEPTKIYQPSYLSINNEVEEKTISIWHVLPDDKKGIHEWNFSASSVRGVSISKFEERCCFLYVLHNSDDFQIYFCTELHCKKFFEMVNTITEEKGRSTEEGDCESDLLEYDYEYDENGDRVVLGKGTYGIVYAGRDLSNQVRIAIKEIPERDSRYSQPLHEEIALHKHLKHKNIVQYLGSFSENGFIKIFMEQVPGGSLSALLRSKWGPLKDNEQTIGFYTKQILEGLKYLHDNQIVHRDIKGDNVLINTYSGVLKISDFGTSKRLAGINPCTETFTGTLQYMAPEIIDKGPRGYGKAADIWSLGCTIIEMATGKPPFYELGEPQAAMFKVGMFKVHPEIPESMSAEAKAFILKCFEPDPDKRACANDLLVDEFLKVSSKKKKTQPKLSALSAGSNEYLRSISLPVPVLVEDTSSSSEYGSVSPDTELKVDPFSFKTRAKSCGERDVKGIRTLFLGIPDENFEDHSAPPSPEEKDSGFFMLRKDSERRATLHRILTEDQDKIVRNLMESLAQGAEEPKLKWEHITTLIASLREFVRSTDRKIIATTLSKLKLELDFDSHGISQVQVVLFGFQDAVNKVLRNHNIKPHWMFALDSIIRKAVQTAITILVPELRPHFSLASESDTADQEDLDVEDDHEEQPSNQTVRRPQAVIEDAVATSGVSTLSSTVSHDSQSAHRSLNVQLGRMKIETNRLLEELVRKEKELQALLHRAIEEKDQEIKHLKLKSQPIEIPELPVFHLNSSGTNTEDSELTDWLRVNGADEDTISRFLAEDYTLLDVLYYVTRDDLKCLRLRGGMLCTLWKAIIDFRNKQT
Description: Activation of ASK1 in human HuH7 cells assessed as SAPK/JNK phosphorylation after 24 to 48 hrs by Western blot analysis. The following applies: Huh-7. The assay is classed as cell-based. In a few lines:
as §1

The test system of assay [4] is Mahlavu. As to the kind of experiment: Induction of apoptosis in human Mahlavu cells assessed as PARP cleavage after 24 to 48 hrs by Western blot analysis. Format: functional, cell-based. The method in brief:
as §1

The target in assay [5] is RAC-alpha serine/threonine-protein kinase (Homo sapiens) (UniProt P31749). As to the kind of experiment: Inhibition of Akt phosphorylation in human Mahlavu cells after 24 to 48 hrs by Western blot analysis. Format: cell-based. In a few lines: as §1
RAC-alpha serine/threonine-protein kinase (Homo sapiens), sequence (P31749 whole entry): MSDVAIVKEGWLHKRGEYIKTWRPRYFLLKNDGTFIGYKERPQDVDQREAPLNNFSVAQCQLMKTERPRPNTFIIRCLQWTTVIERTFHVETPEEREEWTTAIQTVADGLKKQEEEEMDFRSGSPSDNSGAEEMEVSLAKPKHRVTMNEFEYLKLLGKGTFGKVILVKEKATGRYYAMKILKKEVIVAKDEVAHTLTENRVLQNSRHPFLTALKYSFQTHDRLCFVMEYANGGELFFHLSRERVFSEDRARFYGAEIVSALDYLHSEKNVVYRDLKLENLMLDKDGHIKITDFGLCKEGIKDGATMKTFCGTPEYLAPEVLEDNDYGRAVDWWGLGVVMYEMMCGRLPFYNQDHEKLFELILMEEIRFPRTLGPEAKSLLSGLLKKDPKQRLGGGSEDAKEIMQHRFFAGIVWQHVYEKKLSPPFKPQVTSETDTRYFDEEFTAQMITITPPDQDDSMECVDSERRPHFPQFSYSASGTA
Assay [6] relates to Mahlavu. Description: Induction of oxidative stress in human Mahlavu cells assessed as ROS accumulation at 10 uM after 48 hrs by flow cytometry analysis. The assay is classed as functional, cell-based. The method in brief: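 Huh7 and Mahlavu cells were treated after 24 h with 10 µM compound or DMSO for 48 h. Cells were then trypsinized and processed with a MUSE oxidative stress kit for flow cytometric counting of ROS-positive cells. Cells grown in selenium-deficient serum-free medium served as the positive control.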

A further assay relates to HepG2. Description: Cytotoxicity against human HepG2 cells assessed as growth inhibition after 72 hrs by sulforhodamine B assay. The assay is classed as functional, cell-based. The settings on record: Homo sapiens, HepG2, 72 h; read-out: IC50. The method in brief: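 Cells were grown at 37°C, 5% CO2 in DMEM with 10% FBS. They were seeded at 1000–3000 cells/well, grown 24 h, then exposed to compound at 2.5–40 µM for 72 h. Cells were fixed in 10% TCA for 1 h at 4°C, stained with 0.4% SRB in 1% acetic acid for 10 min, and the dye solubilized in 10 mM Tris. Absorbance was read at 515 nm; runs were in triplicate; IC50 was calculated, with fits of R2 0.8–1 accepted.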
A general note: Sulforhodamine B stains cellular protein and so reports cell mass.

Usually IC50 stands for the concentration at which inhibition is half-maximal. As for `Cc1ccc(C2=Nn3c(nnc3C(C)c3ccc(CC(C)C)cc3)SC2)cc1` (centres undefined), the outcome (with Mahlavu [1]; in assay [2]; in assay [3]; with Mahlavu [4]; in the assay with Mahlavu [6]) was Active. In assay [5], the inhibition result is “Active”. For the same molecule, in the assay with HepG2, the concentration for half-maximal inhibition (IC50) amounted to 7.3 µM.
In the case of `COc1ccc(C2=Nn3c(nnc3C(C)c3ccc(CC(C)C)cc3)SC2)cc1` (centres undefined), the outcome (with Mahlavu [1]; in assay [2]; in assay [3]; with Mahlavu [4]; in the assay on Mahlavu [6]) was Active. The inhibition entry in assay [5] was “Active”. In the assay on HepG2, the IC50 is 3.8 µM.
